# Data reported in ChEMBL document CHEMBL3856209, “Novel pyrazolopyridine derivatives as potential angiogenesis inhibitors: Synthesis, biological evaluation and transcriptome-based mechanistic analysis” (Eur J Med Chem, 2016).
# Experiments:
# Type in all cases: functional, Homo sapiens
# HUVEC [1] = assay: Effect on UBE2J1 gene expression in serum-starved HUVEC after 6 hrs by microarray analysis relative to control
# HUVEC [2] = assay: Effect on MYLIP gene expression in serum-starved HUVEC after 6 hrs by microarray analysis relative to control
# HUVEC [3] = assay: Effect on ITGA10 gene expression in serum-starved HUVEC after 24 hrs by microarray analysis relative to control
# How it was run: (§1)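 Confluent, serum-starved HUVEC (pooled from 3–5 donors, passage ≤4) treated with 2 μM compound or vehicle with 2.5% FBS for 6 h or 24 h. Total RNA hybridized to Illumina Human-HT12 arrays. Data were background-corrected, vst-transformed and rsn-normalized. Hits called by moderated paired t-test versus DMSO-treated cells, p < 0.05 and log2 fold change >|0.5|.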
# HUVEC [4] = assay: Effect on COL8A1 gene expression in serum-starved HUVEC after 6 hrs by microarray analysis relative to control; how it was run: as §1
# HUVEC [5] = assay: Effect on GINS2 gene expression in serum-starved HUVEC after 6 hrs by microarray analysis relative to control; how it was run: as §1
# HUVEC [6] = assay: Effect on HMGB2 gene expression in serum-starved HUVEC after 6 hrs by microarray analysis relative to control
# HUVEC [7] = assay: Effect on CD46 gene expression in serum-starved HUVEC after 6 hrs by microarray analysis relative to control
# How it was run: (§2)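 Serum-starved confluent HUVEC treated with 2 μM compound or DMSO in 2.5% FBS for 6 h or 24 h; RNA hybridized to Illumina Human-HT12 arrays. Data background-corrected, vst-transformed and rsn-normalized. Differential probes called by moderated paired t-test (limma) at p < 0.05 and log2 fold change >|0.5| vs DMSO.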
# HUVEC [8] = assay: Effect on ASAP1 gene expression in serum-starved HUVEC after 24 hrs by microarray analysis relative to control
# How it was run: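 Serum-starved confluent HUVEC (primary, pooled from 3–5 donors, passage ≤4) treated with 2 μM test compound or DMSO vehicle (working dilutions ≤0.1% v/v) in presence of 2.5% FBS for 6 h or 24 h; total RNA hybridized to Illumina Human-HT12 arrays; background correction, vst, rsn normalization; moderated paired t-test versus DMSO, thresholds p < 0.05 and log2 fold change >|0.5|.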
# HUVEC [9] = assay: Effect on CMTM7 gene expression in serum-starved HUVEC after 24 hrs by microarray analysis relative to control
# How it was run: (§3)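 Confluent serum-starved HUVEC (primary, pooled from 3–5 donors, passage ≤4) treated with 2 μM compound or DMSO vehicle in 2.5% FBS for 6 h or 24 h. Total RNA hybridized to Illumina Human-HT12 arrays, background-corrected, vst-transformed and rsn-normalized. Differential expression versus DMSO by moderated paired t-test (p < 0.05, |log2 fold change| > 0.5).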
# HUVEC [10] = assay: Effect on LPIN1 gene expression in serum-starved HUVEC after 6 hrs by microarray analysis relative to control
# HUVEC [11] = assay: Effect on TP53INP2 gene expression in serum-starved HUVEC after 6 hrs by microarray analysis relative to control
# HUVEC [12] = assay: Effect on TYMS gene expression in serum-starved HUVEC after 6 hrs by microarray analysis relative to control
# HUVEC [13] = assay: Effect on CD68 gene expression in serum-starved HUVEC after 24 hrs by microarray analysis relative to control; how it was run: as §2
# HUVEC [14] = assay: Effect on FABP4 gene expression in serum-starved HUVEC after 6 hrs by microarray analysis relative to control; how it was run: as §3
# HUVEC [15] = assay: Effect on DKK1 gene expression in serum-starved HUVEC after 6 hrs by microarray analysis relative to control; how it was run: as §3
# HUVEC [16] = assay: Effect on HLA-DMA gene expression in serum-starved HUVEC after 24 hrs by microarray analysis relative to control
# HUVEC [17] = assay: Effect on NR2F1 gene expression in serum-starved HUVEC after 6 hrs by microarray analysis relative to control
# How it was run: (§4)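 Serum-starved confluent HUVEC (pooled from 3–5 donors, passage ≤4) were treated with 2 μM compound or vehicle in 2.5% FBS for 6 h or 24 h, and total RNA was isolated. Hybridization was on Illumina Human-HT12. Data were processed with bgAdjust, vst and rsn normalization. Changes versus DMSO were called by moderated paired t-test at p < 0.05 and |log2 fold change| > 0.5.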
# HUVEC [18] = assay: Effect on TRIP13 gene expression in serum-starved HUVEC after 6 hrs by microarray analysis relative to control
# HUVEC [19] = assay: Effect on KCNAB1 gene expression in serum-starved HUVEC after 6 hrs by microarray analysis relative to control; how it was run: as §1
# HUVEC [20] = assay: Effect on AFAP1L1 gene expression in serum-starved HUVEC after 6 hrs by microarray analysis relative to control; how it was run: as §3
# HUVEC [21] = assay: Effect on PRR11 gene expression in serum-starved HUVEC after 6 hrs by microarray analysis relative to control; how it was run: as §4
# HUVEC [22] = assay: Effect on GPR116 gene expression in serum-starved HUVEC after 6 hrs by microarray analysis relative to control; how it was run: as §1
# HUVEC [23] = assay: Effect on CDK1 gene expression in serum-starved HUVEC after 6 hrs by microarray analysis relative to control; how it was run: as §2
# HUVEC [24] = assay: Effect on ACAT2 gene expression in serum-starved HUVEC after 24 hrs by microarray analysis relative to control; how it was run: as §2
# HUVEC [25] = assay: Effect on GINS2 gene expression in serum-starved HUVEC after 24 hrs by microarray analysis relative to control; how it was run: as §1
# HUVEC [26] = assay: Effect on CYBA gene expression in serum-starved HUVEC after 6 hrs by microarray analysis relative to control; how it was run: as §3
# HUVEC [27] = assay: Effect on ANTXR1 gene expression in serum-starved HUVEC after 6 hrs by microarray analysis relative to control; how it was run: as §2
# HUVEC [28] = assay: Effect on HAVCR2 gene expression in serum-starved HUVEC after 24 hrs by microarray analysis relative to control; how it was run: as §3
# HUVEC [29] = assay: Effect on PLA2G4C gene expression in serum-starved HUVEC after 6 hrs by microarray analysis relative to control; how it was run: as §4
# HUVEC [30] = assay: Effect on SERPINB2 gene expression in serum-starved HUVEC after 24 hrs by microarray analysis relative to control
# HUVEC [31] = assay: Effect on BHLHE40 gene expression in serum-starved HUVEC after 24 hrs by microarray analysis relative to control; how it was run: as §2
# HUVEC [32] = assay: Effect on IL10 gene expression in serum-starved HUVEC after 6 hrs by microarray analysis relative to control; how it was run: as §1
# HUVEC [33] = assay: Effect on RETSAT gene expression in serum-starved HUVEC after 6 hrs by microarray analysis relative to control
# HUVEC [34] = assay: Effect on SND1-IT1 gene expression in serum-starved HUVEC after 24 hrs by microarray analysis relative to control
# HUVEC [35] = assay: Effect on ZAK gene expression in serum-starved HUVEC after 24 hrs by microarray analysis relative to control
# HUVEC [36] = assay: Effect on MAP1B gene expression in serum-starved HUVEC after 6 hrs by microarray analysis relative to control; how it was run: as §4
# HUVEC [37] = assay: Effect on CKS2 gene expression in serum-starved HUVEC after 6 hrs by microarray analysis relative to control; how it was run: as §1
# HUVEC [38] = assay: Effect on ITGA2 gene expression in serum-starved HUVEC after 24 hrs by microarray analysis relative to control; how it was run: as §1
structure (smiles),measurement,setting,value
COc1ccc(Cn2nc(-c3ccccc3)c3cc(Nc4ccc(N5CCN(C)CC5)cc4)nc(N4CCN(C)CC4)c32)cc1,log2FC,HUVEC [1],0.4634
same,fold change (FC),HUVEC [2],-0.5593
same,log2FC,HUVEC [3],0.5991
same,fold change (FC),HUVEC [4],0.2137
same,log2FC,HUVEC [5],-0.1389
same,fold change (FC),HUVEC [6],-0.0362
same,fold change (FC),HUVEC [7],0.3593
same,fold change (FC),HUVEC [8],0.1181
same,fold change (FC),HUVEC [9],0.5435
same,fold change (FC),HUVEC [10],0.2925
same,log2FC,HUVEC [11],0.0911
same,log2FC,HUVEC [12],-0.1879
same,log2FC,HUVEC [13],-0.8363
same,fold change (FC),HUVEC [14],0.3036
same,fold change (FC),HUVEC [15],0.1994
same,fold change (FC),HUVEC [16],-0.8514
same,log2FC,HUVEC [17],-0.2125
same,log2FC,HUVEC [18],-0.1432
same,fold change (FC),HUVEC [19],0.0717
same,fold change (FC),HUVEC [20],0.0116
same,log2FC,HUVEC [21],0.0749
same,fold change (FC),HUVEC [22],0.1625
same,log2FC,HUVEC [23],-0.1173
same,log2FC,HUVEC [24],1.8135
same,log2FC,HUVEC [25],-0.5372
same,fold change (FC),HUVEC [26],0.1437
same,fold change (FC),HUVEC [27],0.1452
same,fold change (FC),HUVEC [28],-0.7422
same,fold change (FC),HUVEC [29],0.3857
same,log2FC,HUVEC [30],-0.6601
same,log2FC,HUVEC [31],0.6018
COc1ccc(Cn2nc(-c3ccccc3)c3cc(Nc4ccc(N5CCN(C)CC5)cc4)nc(N4CCNCC4)c32)cc1,log2FC,HUVEC [32],0.4049
same,log2FC,HUVEC [33],0.0844
same,log2FC,HUVEC [34],0.603
COc1ccc(Cn2nc(-c3ccccc3)c3cc(Cl)nc(N4CCNCC4)c32)cc1,log2FC,HUVEC [35],0.0198
same,fold change (FC),HUVEC [36],0.5859
same,log2FC,HUVEC [37],0.2477
same,log2FC,HUVEC [38],-0.0226
